Results taken from ChEMBL document CHEMBL3875165, “Novel broad-spectrum and long-acting parenteral cephalosporins having an acyl cyanamide moiety at the C-3 terminal: Synthesis and structure-activity relationships” (Eur J Med Chem, 2016).

Assays:
[1] = Half life in monkey at 20 mg/kg, iv administered as bolus dose by HPLC method; format: ADME, organism-based, Macaca mulatta; settings: rhesus monkey, in vivo
How it was run: (§1)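 Three monkeys per group received a single iv bolus of 20 mg/kg (1 mL/kg). Plasma levels were measured by HPLC. AUC0-∞, CLtot and T1/2 came from a 2-compartment fit.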

[2] = AUC (0 to infinity) in monkey at 20 mg/kg, iv administered as bolus dose by HPLC method; format: ADME, organism-based, Macaca mulatta; parameters: dose 20 mg/kg, time infinity, route intravenous; settings: rhesus monkey, in vivo; how it was run: as §1
[3] = Protein binding in ICR mouse plasma after 30 mins by ultra-filtration method; format: ADME, cell-free; settings: read-out: PPB (converted)
How it was run: (§2)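 Mouse or monkey plasma was adjusted to pH 7 with CO2 and spiked with compound to a final 10 µg/ml. It was incubated 30 min at 37 °C, then ultrafiltered by centrifugation at 3200 rpm for 30 min at 25 °C. Free drug in the filtrate was measured by bioassay to give the bound fraction.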

[4] = system: Staphylococcus aureus; assay: Antibacterial activity against Staphylococcus aureus SMITH after 20 hrs by agar dilution method; format: functional
How it was run: (§3)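 Agar dilution MIC on Sensitivity Disk Agar-N with 2-fold serial drug dilutions. Overnight Mueller Hinton broth cultures were diluted to about 10^6 CFU/mL, and 1 µL spots were applied. Plates were incubated 20 h at 37 °C before scoring.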

[5] = Total clearance in mouse at 20 mg/kg, iv administered as bolus dose by band-culture bioassay; settings: in vivo
[6] = Half life in mouse at 20 mg/kg, iv administered as bolus dose by band-culture bioassay; settings: in vivo
[7] = system: Streptococcus pneumoniae; assay: Antibacterial activity against penicillin-resistant Streptococcus pneumoniae SR16750 after 20 hrs by agar dilution method; format: functional; settings: SR16750, 20 h
How it was run: (§4)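 Agar dilution on Sensitivity Disk Agar-N. Overnight Mueller Hinton broth cultures were diluted to about 10^6 CFU/mL, and 1 µL spots were placed on agar plates holding 2-fold serial dilutions of antibiotic. Plates were incubated 20 h at 37 °C and then MICs were scored.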

[8] = system: Streptococcus pneumoniae; assay: Antibacterial activity against penicillin-resistant Streptococcus pneumoniae SR16675 after 20 hrs by agar dilution method; format: functional; settings: SR16675, 20 h; how it was run: as §4
[9] = Protein binding in cynomolgus monkey plasma after 30 mins by ultra-filtration method; format: ADME, cell-free, Macaca fascicularis; settings: read-out: PPB (converted); how it was run: as §2
[10] = AUC (0 to infinity) in mouse at 20 mg/kg, iv administered as bolus dose by band-culture bioassay; settings: in vivo
[11] = system: Haemophilus influenzae; assay: Antibacterial activity against beta-lactamase non-producing penicillin-resistant Haemophilus influenzae SR11435 after 20 hrs by agar dilution method; format: functional; settings: SR11435, 20 h; how it was run: as §4
[12] = system: Moraxella catarrhalis; assay: Antibacterial activity against Moraxella catarrhalis SR24290 after 20 hrs by agar dilution method; format: functional; settings: SR24290, 20 h; how it was run: as §3
[13] = system: Haemophilus influenzae; assay: Antibacterial activity against beta-lactamase non-producing penicillin-resistant Haemophilus influenzae SR24106 after 20 hrs by agar dilution method; format: functional; settings: SR24106, 20 h; how it was run: as §4
[14] = system: Escherichia coli; assay: Antibacterial activity against Escherichia coli NIHJ JC-2 after 20 hrs by agar dilution method; format: functional; settings: NIHJ JC-2, 20 h; how it was run: as §3
[15] = Total clearance in monkey at 20 mg/kg, iv administered as bolus dose by HPLC method; format: ADME, organism-based, Macaca mulatta; settings: rhesus monkey, in vivo; how it was run: as §1

| Compound | half-life [1] [h] | AUC [2] [ng·h/mL] | fraction unbound at 0.5 h [3] | MIC [4] [µg/mL] | clearance [5] [mL/min/kg] | half-life [6] [h] | MIC [7] [µg/mL] | MIC [8] [µg/mL] | fraction unbound at 0.5 h [9] | AUC(0-inf) [10] [ng·h/mL] | MIC [11] [µg/mL] | MIC [12] [µg/mL] | MIC [13] [µg/mL] | MIC [14] [µg/mL] | clearance [15] [mL/min/kg] |
| --- | --- | --- | --- | --- | --- | --- | --- | --- | --- | --- | --- | --- | --- | --- | --- |
| CCO/N=C(\C(=O)N[C@@H]1C(=O)N2C(C(=O)[O-])=C(/C=C/C[n+]3ccc(-c4c[nH]c(/C([O-])=N/C#N)c4C)cc3)CS[C@H]12)c1csc(N)n1.[Na+] | 5.19 | 42200 | 0.54 | 0.25 | 15.2 | 0.86 | 0.125 | 0.125 | 0.16 | 22000 | 0.063 | 4 | 0.125 | 0.125 | 0.4 |
| CCO/N=C(\C(=O)N[C@@H]1C(=O)N2C(C(=O)[O-])=C(/C=C/C[n+]3ccc(-c4cc(/C([O-])=N/C#N)on4)cc3)CS[C@H]12)c1csc(N)n1.[Na+] | 5.14 | 59800 | 0.78 | 0.5 | 22.6 | 0.85 | 0.25 | 0.25 | 0.06 | 14800 | 0.063 | 0.5 | 0.125 | 0.125 | 0.29 |
| CCO/N=C(\C(=O)N[C@@H]1C(=O)N2C(C(=O)[O-])=C(/C=C/C[n+]3ccc(-c4c[nH]c(/C([O-])=N/C#N)c4)cc3)CS[C@H]12)c1csc(N)n1.[Na+] | 4.25 | 20200 | 0.75 | 0.25 | 18.9 | 0.93 | 0.25 | 0.125 | 0.3 | 17600 | 0.063 | 8 | 0.125 | 0.125 | 0.84 |
| CCO/N=C(\C(=O)N[C@@H]1C(=O)N2C(C(=O)[O-])=C(/C=C/C[n+]3cccc(/C([O-])=N/C#N)c3)CS[C@H]12)c1csc(N)n1.[Na+] | 1.33 | 9500 | 0.94 | 0.5 | 23.7 | 0.55 | 0.5 | 0.25 | 0.67 | 14100 | 0.063 | 2 | 0.125 | 0.125 | 1.79 |
| CCO/N=C(\C(=O)N[C@@H]1C(=O)N2C(C(=O)[O-])=C(/C=C/C[n+]3ccc(-c4csc(/C([O-])=N/C#N)c4)cc3)CS[C@H]12)c1csc(N)n1.[Na+] | 4.67 | 25900 | 0.63 | 0.25 | 11 | 0.75 | 0.25 | 0.125 | 0.36 | 30400 | 0.063 | 2 | 0.125 | 0.125 | 0.66 |
| CCO/N=C(\C(=O)N[C@@H]1C(=O)N2C(C(=O)[O-])=C(/C=C/C[n+]3cccc4cc(/C([O-])=N/C#N)[nH]c43)CS[C@H]12)c1csc(N)n1.[Na+] | 4.35 | 29200 | 0.67 | 0.5 | 15 | 0.64 | 0.5 | 0.25 | 0.06 | 22200 | 0.063 | 0.5 | 0.25 | 0.125 | 0.57 |
| CCO/N=C(\C(=O)N[C@@H]1C(=O)N2C(C(=O)[O-])=C(/C=C/C[n+]3ccc(/C([O-])=N/C#N)cc3)CS[C@H]12)c1csc(N)n1.[Na+] | 1.22 | 9700 | 0.92 | 0.5 | 22.9 | 0.72 | 0.5 | 0.25 | 0.59 | 14600 | 0.063 | 1 | 0.125 | 0.25 | 1.84 |
| CCO/N=C(\C(=O)N[C@@H]1C(=O)N2C(C(=O)[O-])=C(/C=C/C[n+]3ccc4[nH]c(/C([O-])=N/C#N)cc4c3)CS[C@H]12)c1csc(N)n1.[Na+] | 3.35 | 20900 | 0.73 | 0.5 | 10.9 | 0.63 | 0.5 | 0.25 | 0.33 | 30400 | 0.063 | 4 | 0.125 | 0.25 | 0.8 |
| CCO/N=C(\C(=O)N[C@@H]1C(=O)N2C(C(=O)[O-])=C(/C=C/C[n+]3ccc4sc(/C([O-])=N/C#N)nc4c3)CS[C@H]12)c1csc(N)n1.[Na+] | 2.86 | 24500 | 0.59 | 0.5 | 14 | 0.7 | 0.25 | 0.125 | 0.16 | 23700 | 0.063 | 0.5 | 0.063 | 0.25 | 0.68 |
| CCO/N=C(\C(=O)N[C@@H]1C(=O)N2C(C(=O)[O-])=C(/C=C/C[n+]3cccc4[nH]c(/C([O-])=N/C#N)cc43)CS[C@H]12)c1csc(N)n1.[Na+] | 2.03 | 9800 | 0.64 | 0.5 | 14.1 | 0.73 | 0.5 | 0.25 | 0.4 | 23600 | 0.031 | 1 | 0.125 | 0.125 | 1.74 |
